From ChEMBL document CHEMBL4041542, “Synthesis and biological characterisation of ester and amide derivatives of fusidic acid as antiplasmodial agents” (Bioorg Med Chem Lett, 2017)

Assays:
CHO = experiment: Cytotoxicity against CHO cells; type: cell-based; conditions: Cricetulus griseus
Plasmodium falciparum [1] = experiment: Antiplasmodial activity against chloroquine-resistant Plasmodium falciparum K1 by [3H]hypoxanthine incorporation assay; type: functional
Summary of the method: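 Multidrug-resistant K1 strain of P. falciparum tested in vitro with a modified [3H]hypoxanthine incorporation assay. IC50 determined. Chloroquine and artesunate served as reference drugs in every experiment.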

Plasmodium falciparum [2] = experiment: Antiplasmodial activity against chloroquine-sensitive Plasmodium falciparum NF54 by LDH assay; type: functional
Summary of the method: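 In vitro test on the chloroquine-sensitive NF54 strain of P. falciparum, read out by the lactate dehydrogenase assay. Reported as IC50. Chloroquine and artesunate were included as reference drugs in all experiments.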

Plasmodium falciparum [3] = experiment: Potency index, ratio of fusidic acid IC50 to compound IC50 for chloroquine-sensitive Plasmodium falciparum NF54; type: functional
Summary of the method: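 Chloroquine-sensitive P. falciparum NF54 was tested with the lactate dehydrogenase assay, using chloroquine and artesunate as reference drugs. The index is fusidic acid's IC50 divided by the compound's IC50, both against NF54.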

[4] = Selectivity index, ratio of IC50 for CHO cells to IC50 for chloroquine-sensitive Plasmodium falciparum NF54; type: toxicity; conditions: hamster, read-out: Ratio IC50
Summary of the method: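 IC50 against Chinese hamster ovary cells (cytotoxicity) was divided by IC50 against P. falciparum NF54. NF54 IC50 came from the lactate dehydrogenase assay, with chloroquine and artesunate as references.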

Plasmodium falciparum [5] = experiment: Potency index, ratio of fusidic acid IC50 to compound IC50 for chloroquine-resistant Plasmodium falciparum K1; type: functional

| SMILES | IC50 (CHO) | IC50 (Plasmodium falciparum [1]) | IC50 (Plasmodium falciparum [2]) | Ratio IC50 (Plasmodium falciparum [3]) | selectivity ratio [4] | Ratio IC50 (Plasmodium falciparum [5]) |
| --- | --- | --- | --- | --- | --- | --- |
| CCCCCCCCCCCCCCCCNC(=O)/C(CCC=C(C)C)=C1\[C@@H](OC(C)=O)C[C@@]2(C)[C@H]1C[C@@H](O)[C@H]1[C@@]3(C)CC[C@@H](O)[C@@H](C)[C@@H]3CC[C@@]12C | > 135000 nM | > 13500 nM | > 100000 nM |  |  |  |
| CC(=O)O[C@H]1C[C@@]2(C)[C@@H](C[C@@H](O)[C@H]3[C@@]4(C)CC[C@@H](O)[C@@H](C)[C@@H]4CC[C@@]32C)/C1=C(\CCC=C(C)C)C(=O)Oc1cccc(Cl)c1 | 87700 nM | 1200 nM | 1400 nM | 4 - 49 | 63 | 5 - 17 |
| CC(=O)O[C@H]1C[C@@]2(C)[C@@H](C[C@@H](O)[C@H]3[C@@]4(C)CC[C@@H](O)[C@@H](C)[C@@H]4CC[C@@]32C)/C1=C(\CCC=C(C)C)C(=O)Oc1ccc(Cl)cc1 | 71600 nM | 1400 nM | 2300 nM | 20 - 28 | 31 | 12 - 14 |
| CCCCCCCCCCCCOC(=O)/C(CCC=C(C)C)=C1\[C@@H](OC(C)=O)C[C@@]2(C)[C@H]1C[C@@H](O)[C@H]1[C@@]3(C)CC[C@@H](O)[C@@H](C)[C@@H]3CC[C@@]12C | > 146000 nM | > 14600 nM | > 100000 nM |  |  |  |
| CCCCCCCCCCCCCCNC(=O)/C(CCC=C(C)C)=C1\[C@@H](OC(C)=O)C[C@@]2(C)[C@H]1C[C@@H](O)[C@H]1[C@@]3(C)CC[C@@H](O)[C@@H](C)[C@@H]3CC[C@@]12C | > 140000 nM | 4000 nM | 13400 nM | 4 - 49 | > 10 | 5 - 17 |
| CC[C@H]1CN2CCc3cc(OC)c(OC)cc3[C@@H]2C[C@@H]1C[C@H]1NCCc2cc(OC)c(OC)cc21 [EMETINE] | 178 nM |  |  |  |  |  |
| CC(=O)O[C@H]1C[C@@]2(C)[C@@H](C[C@@H](O)[C@H]3[C@@]4(C)CC[C@@H](O)[C@@H](C)[C@@H]4CC[C@@]32C)/C1=C(\CCC=C(C)C)C(=O)Oc1ccc(C)cc1C | 98900 nM | 1400 nM | 2400 nM | 4 - 49 | 41 | 5 - 17 |
| CC(=O)O[C@H]1C[C@@]2(C)[C@@H](C[C@@H](O)[C@H]3[C@@]4(C)CC[C@@H](O)[C@@H](C)[C@@H]4CC[C@@]32C)/C1=C(\CCC=C(C)C)C(=O)Oc1cccc(Br)c1 | 98300 nM | 1600 nM | 2600 nM | 4 - 49 | 38 | 5 - 17 |
| CC(=O)O[C@H]1C[C@@]2(C)[C@@H](C[C@@H](O)[C@H]3[C@@]4(C)CC[C@@H](O)[C@@H](C)[C@@H]4CC[C@@]32C)/C1=C(\CCC=C(C)C)C(=O)Oc1cc(F)cc(F)c1 | 96700 nM |  | 4700 nM | 4 - 49 | 21 | 5 - 17 |
| CCCCCCCCCCCCCCOC(=O)/C(CCC=C(C)C)=C1\[C@@H](OC(C)=O)C[C@@]2(C)[C@H]1C[C@@H](O)[C@H]1[C@@]3(C)CC[C@@H](O)[C@@H](C)[C@@H]3CC[C@@]12C | > 140000 nM | > 14000 nM | > 100000 nM |  |  |  |
| CC(=O)O[C@H]1C[C@@]2(C)[C@@H](C[C@@H](O)[C@H]3[C@@]4(C)CC[C@@H](O)[C@@H](C)[C@@H]4CC[C@@]32C)/C1=C(\CCC=C(C)C)C(=O)Oc1ccc(F)cc1 | 79400 nM | 1400 nM | 2900 nM | 20 - 28 | 27 | 12 - 14 |
| C[C@H]1[C@H](OC(=O)CCC(=O)O)O[C@@H]2O[C@@]3(C)CC[C@H]4[C@H](C)CC[C@@H]1[C@@]24OO3 [ARTESUNATE] |  | 2.6 nM | 9.3 nM |  |  |  |
| CCCCOC(=O)/C(CCC=C(C)C)=C1\[C@@H](OC(C)=O)C[C@@]2(C)[C@H]1C[C@@H](O)[C@H]1[C@@]3(C)CC[C@@H](O)[C@@H](C)[C@@H]3CC[C@@]12C | 37400 nM | 1500 nM | 2900 nM | 4 - 49 | 13 | 5 - 17 |
| COc1cccc(OC(=O)/C(CCC=C(C)C)=C2\[C@@H](OC(C)=O)C[C@@]3(C)[C@H]2C[C@@H](O)[C@H]2[C@@]4(C)CC[C@@H](O)[C@@H](C)[C@@H]4CC[C@@]23C)c1 | 86400 nM | 1300 nM | 1800 nM | 4 - 49 | 48 | 5 - 17 |
| CCCCCCCCOC(=O)/C(CCC=C(C)C)=C1\[C@@H](OC(C)=O)C[C@@]2(C)[C@H]1C[C@@H](O)[C@H]1[C@@]3(C)CC[C@@H](O)[C@@H](C)[C@@H]3CC[C@@]12C | 92400 nM | 1600 nM | 4600 nM | 4 - 49 | 20 | 5 - 17 |
| CC(=O)O[C@H]1C[C@@]2(C)[C@@H](C[C@@H](O)[C@H]3[C@@]4(C)CC[C@@H](O)[C@@H](C)[C@@H]4CC[C@@]32C)/C1=C(\CCC=C(C)C)C(=O)Oc1ccc2ccccc2c1 | > 155000 nM | 1700 nM | 3200 nM | 4 - 49 | > 48 | 5 - 17 |
| CC(=O)O[C@H]1C[C@@]2(C)[C@@H](C[C@@H](O)[C@H]3[C@@]4(C)CC[C@@H](O)[C@@H](C)[C@@H]4CC[C@@]32C)/C1=C(\CCC=C(C)C)C(=O)Oc1ccc(Cl)cc1Cl | 99700 nM | 1700 nM | 3500 nM | 4 - 49 | 28 | 5 - 17 |
| CC(=O)O[C@H]1C[C@@]2(C)[C@@H](C[C@@H](O)[C@H]3[C@@]4(C)CC[C@@H](O)[C@@H](C)[C@@H]4CC[C@@]32C)/C1=C(\CCC=C(C)C)C(=O)Oc1cccc(F)c1 | 89400 nM | 2000 nM | 2600 nM | 4 - 49 | 34 | 5 - 17 |
| CC(=O)O[C@H]1C[C@@]2(C)[C@@H](C[C@@H](O)[C@H]3[C@@]4(C)CC[C@@H](O)[C@@H](C)[C@@H]4CC[C@@]32C)/C1=C(\CCC=C(C)C)C(=O)Oc1ccc(Br)cc1 | 95300 nM | 1600 nM | 2100 nM | 20 - 28 | 45 | 12 - 14 |
| CC(=O)O[C@H]1C[C@@]2(C)[C@@H](C[C@@H](O)[C@H]3[C@@]4(C)CC[C@@H](O)[C@@H](C)[C@@H]4CC[C@@]32C)/C1=C(\CCC=C(C)C)C(=O)Oc1ccc(Cl)c(Cl)c1 | 95000 nM | 2200 nM | 3600 nM | 4 - 49 | 26 | 5 - 17 |
| CCCCCCCCCCCCCCCCOC(=O)/C(CCC=C(C)C)=C1\[C@@H](OC(C)=O)C[C@@]2(C)[C@H]1C[C@@H](O)[C@H]1[C@@]3(C)CC[C@@H](O)[C@@H](C)[C@@H]3CC[C@@]12C | > 135000 nM | > 13500 nM | > 100000 nM |  |  |  |
| CCCCCCCCCCCCNC(=O)/C(CCC=C(C)C)=C1\[C@@H](OC(C)=O)C[C@@]2(C)[C@H]1C[C@@H](O)[C@H]1[C@@]3(C)CC[C@@H](O)[C@@H](C)[C@@H]3CC[C@@]12C | > 146000 nM | 1500 nM | 1200 nM | 4 - 49 | > 122 | 5 - 17 |
| CC(=O)O[C@H]1C[C@@]2(C)[C@@H](C[C@@H](O)[C@H]3[C@@]4(C)CC[C@@H](O)[C@@H](C)[C@@H]4CC[C@@]32C)/C1=C(\CCC=C(C)C)C(=O)Oc1cc(C)ccc1C | 103000 nM | 1400 nM | 3000 nM | 4 - 49 | 34 | 5 - 17 |
